APOBEC3A inh – inhibitors of human APOBEC3A DNA deaminase; recombinant A3A, FAM/TAMRA ssDNA deamination fluorescence; inhibition, % at 20 µM; 330,000 compounds, 0.41% hits; AID 493011;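 active = at least 40% inhibition at 20 µM here, with at most 30% in a related deaminase screen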;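 note: plate controls were A3A with DMSO for no effect and wells lacking A3A enzyme for full effect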
Target sequence (P31941 whole entry, looked up): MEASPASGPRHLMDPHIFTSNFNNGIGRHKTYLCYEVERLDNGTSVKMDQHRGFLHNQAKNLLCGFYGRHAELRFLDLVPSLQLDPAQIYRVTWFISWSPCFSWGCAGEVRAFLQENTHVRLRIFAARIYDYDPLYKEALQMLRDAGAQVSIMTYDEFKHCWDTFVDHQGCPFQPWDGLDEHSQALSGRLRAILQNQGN
APOBEC3G inh – blocks human APOBEC3G single-stranded DNA deamination; Q9HC16; recombinant A3G, ssDNA deamination FAM/TAMRA fluorescence; AID 493012; inhibition, % at 20 µM; 330,000 compounds, 0.28% hits;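 active = inhibition of at least 40% at 20 µM, with no more than 30% in the related APOBEC3A deaminase screen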;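 note: plate controls were DMSO wells with A3G for no effect and wells lacking A3G enzyme for full effect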
PfM18AAP inh-1 – blocks P. falciparum M18 aspartyl aminopeptidase | recombinant PfM18AAP, H-Glu-NHMec fluorogenic cleavage | 290,000 compounds, 1.2% hits | inhibition, % at 7.35 µM | AID 1822;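 active = inhibition above the campaign mean inhibition over all tested compounds plus 3 SD, cut at about 28% in these data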;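 note: 0% = plate median of test compound wells and 100% = 2 mM ZnCl2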
PfG6PD inh – PfG6PD (Plasmodium falciparum) enzyme inhibition. PfGluPho enzyme, NADPH resazurin-diaphorase fluorescence. inhibition, % at 20 µM. 350,000 compounds, 0.78% hits. AID 504690;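 active = inhibition reaching at least a set limit at 20 µM in the primary screen, cut at about 59% in these data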;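 note: 0% = DMSO wells with substrate and 100% = DMSO wells lacking glucose-6-phosphate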
UBC9 SUMO inh – SUMOylation inhibition; P63279; HTRF SUMOylation assay, SAE1/SAE2 + UBC9, in vitro; inhibition, % at 35 µM; 290,000 compounds, 0.36% hits; AID 2006; in the data active = inhibition above about 50%, passing the limit was not always enough
Target sequence (P63279 whole entry, looked up): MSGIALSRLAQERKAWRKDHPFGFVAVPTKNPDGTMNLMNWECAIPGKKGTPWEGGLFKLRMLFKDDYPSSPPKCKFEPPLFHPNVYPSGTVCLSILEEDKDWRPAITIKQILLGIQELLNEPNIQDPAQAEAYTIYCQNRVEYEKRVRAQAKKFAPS
HKDC1 inhibitor – HKDC1 (human) hexokinase inhibition | Q2TB90 | recombinant HKDC1, G6PDH/diaphorase resazurin coupled fluorescence | inhibition, % at 20 µM | 340,000 compounds, 0.16% hits | AID 493160;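 active = inhibition above about 35% when tested at 20 µM, limit read from the data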;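 note: plate controls were DMSO wells with enzyme for no effect and DMSO wells lacking enzyme for full effect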
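Assay system – recombinant HKDC1 (HK5) hexokinase enzyme, produced in-house · Input – HKDC1 at 5 µg/mL · Reagent – glucose plus 1 mM ATP as hexokinase substrates · Timing – 90 min reaction incubation at room temperature, dark · Measured by – G6PDH/diaphorase-coupled fluorescence, 1 mM NADP, 100 µM resazurin, 525/613 nm · Benchmarks – DMSO-enzyme wells negative, buffer-substituted wells positive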
PfM18AAP inh-2 – PfM18AAP inhibition, confirmation. shares compounds with PfM18AAP inh-1. recombinant PfM18AAP, H-Glu-NHMec fluorogenic cleavage. inhibition, % at 7.35 µM. 2,400 compounds, 28% hits;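 active = mean inhibition over replicate wells above the hit cutoff set for the earlier primary screen, cut at about 29% in these data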;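 note: 0% = median of test compound wells and 100% = 2 mM ZnCl2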
CTSL1 confirm – Cathepsin L (human) inhibition, confirmation. AID 2178. shares compounds with PfM18AAP inh-1. 2,400 tested, under 10 active. purified cathepsin L1, Z-Leu-Arg-MCA fluorescence. inhibition, % at 5.96 µM;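 active = average inhibition across replicates above the hit cutoff set in the earlier primary screen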;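 note: 0% = median of test compound wells and 100% = Z-Phe-Ala-diazomethylketone 1 µM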
* hit, by the source's call; . = no result shown. This is a sample that favours compounds with a hit; in the whole collection about 2.4% have one here.

SMILES	APOBEC3A inh	APOBEC3G inh	PfM18AAP inh-1	PfG6PD inh	UBC9 SUMO inh	HKDC1 inhibitor	PfM18AAP inh-2	CTSL1 confirm
Cc1ccccc1/C=N/N1C(=O)CSC1=S	-1	-8	35*	-6	6	0	-9	3
COc1cccc(C(=O)/C=C/Nc2cc(C)ccc2O)c1	-3	-3	68*	15	6	6	-24	3
S=c1[nH]ncn1/N=C/c1ccccc1	-4	23	18	28	-6	4	.	.
COc1cc(NC(=S)Nc2ccc(Br)cc2Cl)c(OC)cc1Cl	1	-6	7	10	-5	2	.	.
Cc1ccc(S(=O)(=O)Nc2ccc(O)c3ncccc23)cc1	-2	-1	40*	22	-28	13	7	-1
CCOC(=O)c1c(N)sc(C(=O)Nc2ccccc2)c1C	0	-7	-8	50	4	0	.	.
CNC(=S)NNC(=O)Cc1ccc(OC)cc1	-2	-5	15	-12	7	-5	.	.
CSc1n[nH]c(-c2sccc2OCc2ccc(C)cc2)n1	0	-2	0	-3	-11	-4	.	.
Cc1ccc(Nc2ccccc2)cc1	-2	-3	-9	-3	6	-2	.	.
CCc1cccc(CC)c1NC(=S)NCCc1ccc(O)c(O)c1	3	-7	65*	24	-2	-10	40*	-9
COc1ccc(CNC(=O)c2ccc3c(c2)N(C)C(=O)CS3=O)cc1 (stereo not given)	0	-7	47*	41	11	-2	-15	5
CCOC(=O)C1(Cc2cccc(OC)c2)CCN(Cc2ccccc2)CC1	1	-5	1	22	0	1	.	.
CCc1ccccc1OCCCCCNCCO	4	-2	0	6	13	-9	.	.
CC[n+]1c(/C=C/C=C/N(C(C)=O)c2ccccc2)sc2ccccc21	28	18	18	38	-19	-3	.	.
O=C(NC1CCC(O)CC1)c1ccc(-c2ccc([N+](=O)[O-])cc2)o1 (stereo not given)	6	11	33*	24	19	-3	-120	3
Cc1nnc(SCCN2C(=O)c3ccccc3C2=O)nc1C	-3	-7	.	8	.	7	.	.
CC(=O)Oc1cc2cccc(OC(C)=O)c(=O)c2c(OC(C)=O)c1OC(C)=O	28	3	53*	4	30	2	30*	-11
COc1ccc2c(c1)C(=O)N(c1ccc(C)cc1C)C(=O)C2(C)C	-1	-13	-6	7	16	-4	.	.
CSc1ncccc1C(=O)NNc1cc(Cl)ccc1Cl	-1	-5	33*	37	-10	5	-1	0
CC(C)c1ccc(S(=O)(=O)N2CCN(CC(=O)c3ccc(O)c(O)c3)CC2)cc1	-9	-4	67*	.	10	.	36*	7
CNC(=S)NNC(=O)c1cn(C)nc1C	1	-8	32*	2	-2	-7	19	-4
NS(=O)(=O)c1ccc(NC(=S)NCCc2ccccc2)cc1	-7	5	41*	53	2	-10	7	4
Cc1cc(C)c2c(N)c(C(=O)NNC(=O)c3ccccc3)sc2n1	2	-1	44*	6	35	-5	12	-1
NS(=O)(=O)c1ccc(CCNC(=O)c2ccc[nH]c2=S)cc1	-3	28	43*	31	8	-2	7	-9
COc1ccc(/C=N/NC(=O)c2ccc(COc3ccccc3Cl)o2)cc1	1	1	4	4	18	-4	.	.
